Source: PubChem
Only some compounds are listed: those with a hit (about 2.2% of all), similar ones and a draw of the others.
ARFGAP1 inh – rat ARFGAP1 inhibition; Q62848; Arfgap1-stimulated ARF1 GTP hydrolysis, GDP FP detection; inhibition, % at 16.5 µM; 360,000 tested, 0.26% active; AID 651572;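 active means inhibition above a per-plate limit, mean inhibition of low control wells plus 3 SD, cut at about 25% in these data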
Target sequence (Q62848 1-136 limits assumed): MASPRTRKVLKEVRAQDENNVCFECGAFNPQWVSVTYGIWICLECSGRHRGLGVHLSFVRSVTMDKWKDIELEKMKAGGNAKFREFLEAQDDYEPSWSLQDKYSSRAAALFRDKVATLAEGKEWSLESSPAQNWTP
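system = rat Arfgap1 catalytic domain, aa 1-136 | technique = FP, GDP Alexa 633 tracer displaced from anti-GDP antibody, 620/688 nm | compound = one concentration, 16.5 µM, DMSO 1.26% | medium = HEPES-based buffer, pH 7.5 | timing = compound-enzyme preincubation 20 min, reaction 120 min, detection 60 min, 25 °C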
ASAP1 GAP inh – inhibitors of human ASAP1 ArfGAP activity | ASAP1-stimulated ARF1 GTP hydrolysis, GDP FP detection | inhibition, % at 16.5 µM | 360,000 tested, 0.19% active; in the data active means inhibition above about 25%
Target sequence (Q9ULH1 325-724 limits assumed): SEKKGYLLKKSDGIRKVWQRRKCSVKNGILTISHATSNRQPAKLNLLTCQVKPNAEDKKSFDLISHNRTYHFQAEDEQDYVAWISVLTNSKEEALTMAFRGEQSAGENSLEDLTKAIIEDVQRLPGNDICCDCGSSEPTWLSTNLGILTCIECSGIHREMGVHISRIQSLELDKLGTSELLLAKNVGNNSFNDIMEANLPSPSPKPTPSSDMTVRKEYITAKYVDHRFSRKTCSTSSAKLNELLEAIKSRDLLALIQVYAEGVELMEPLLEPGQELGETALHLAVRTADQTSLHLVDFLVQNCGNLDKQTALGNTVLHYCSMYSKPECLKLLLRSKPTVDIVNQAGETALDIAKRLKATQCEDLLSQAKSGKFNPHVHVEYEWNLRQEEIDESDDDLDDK
V-ATPase pHluor – alters yeast V-ATPase proton transport | S. cerevisiae, pHLuorin cytosolic pH fluorescence | 350,000 tested, 0.37% active | AID 504577 | response, % at 10 µM; in the data active means response mostly above about 7.3%, no sharp cut-off; inactive means mostly below about 5.4%; further: actives read high
Granule exo inh – lytic granule exocytosis inhibition; TALL-104 LAMP-1 surface exposure, flow cytometry; cells stimulated with thapsigargin and PMA; inhibition, % at 10 µM; 360,000 tested, 0.66% active; AID 651702;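 active means inhibition above about 55%, limit read from the data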
CendR NRP1 mod – modulators of CendR peptide binding to human neuropilin-1 | FAM-RPARPAR peptide binding to NRP-1, fluorescence polarization | AID 602438 | 360,000 tested, 0.85% active | inhibition, % at 25 µM | O14786;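 active means inhibition or corrected inhibition above about 18%, plus a signal ratio from 0.5 to 1.5, limit read from the data, passing the limit was not always enough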
Of the large screens only hits and unclear results are named; the others gave an inactive call.

NC(N)=NN=C(c1ccc(F)cc1)c1ccc(C(F)(F)F)cc1	Granule exo inh 57
CCN(CC)CCNC(=O)c1ccc(NC(=O)c2cccc(S(=O)(=O)N3c4ccccc4CC3C)c2)cc1 (configuration not stated)	CendR NRP1 mod 30
CC(C)c1ccc(N(C(=O)c2snc(C(N)=O)c2N)C(C(=O)NCC2CCCO2)c2ccc(N(C)C)cc2)cc1 (configuration not stated)	none
O=C(O)CCCn1cc(NC(=O)c2sc3ccccc3c2Cl)cn1	none
Cc1cc(C)n(-c2ccc(C(=O)NCC(c3ccco3)N3CCCC3)cc2)n1 (configuration not stated)	V-ATPase pHluor 16
CS(=O)(=O)N(CC(=O)Nc1ccccc1C(=O)N1CCOCC1)c1ccc(F)c(Cl)c1	V-ATPase pHluor 16
O=[N+]([O-])c1cc(S(=O)(=O)Oc2ccccc2)ccc1Cl	Granule exo inh 80
CCOc1ccc(NS(=O)(=O)c2cc(C(=O)N3CCN(c4ccccc4O)CC3)ccc2Cl)cc1	none
C=CCN1c2ccccc2[C@]23C[C@@H](C(=O)OC)N(C(=O)c4ccco4)C2=NC(C(=O)OC)=C(C(=O)OC)[C@H]13	none
CCCn1c(N)c(C(=O)CSc2n[nH]c(-c3ccc(C)cc3)n2)c(=O)[nH]c1=O	none
Cc1cc(C=O)c(C)n1-c1ccc(N2CCCCC2)c([N+](=O)[O-])c1	CendR NRP1 mod 41
COC(=O)[C@]1(Cc2ccccc2)N[C@H](CN(C)C(=O)Nc2ccc(OC)cc2)[C@@H]2C(=O)N(Cc3ccccc3)C(=O)[C@@H]21	none
COc1ccc(NC(=O)Nc2nnc(-c3ccccc3F)s2)cc1	none
O=c1c2ccccc2nc2n1CCC2	none
O=C(COC(=O)c1cccnc1Cl)NC1CCCCC1	none
CC1(C)CC(NC(=O)c2ccccc2NS(=O)(=O)c2ccc(Br)cc2)CC(C)(C)N1	none
CCOC(=O)N1CCC2(CC1)C(C(=O)C13CC4CC(CC(C4)C1)C3)C2(C#N)C#N (configuration not stated)	Granule exo inh 71
Cc1cc(N2CCN(CC(C)(C)O)C[C@@H]2C)ccc1N1CCN(CC(C)(C)O)[C@@H](C)C1	none (no result: V-ATPase pHluor, Granule exo inh, CendR NRP1 mod)
CC(C)c1ccc(S(=O)(=O)N2CCN(C(=O)CN3C(=O)c4ccccc4C3=O)CC2)cc1	CendR NRP1 mod 30.1
COc1ccc(NC(=O)N(C)C[C@@H]2OCc3cnnn3CCCC(=O)N([C@H](C)CO)C[C@H]2C)c(OC)c1	none (no result: V-ATPase pHluor, Granule exo inh, CendR NRP1 mod)
CN1C(=O)N(CC(=O)Nc2cccc(S(=O)(=O)N(C)c3ccccc3)c2)C(=O)C12CCCCC2	none
Cc1cc(C(=O)N/N=C/c2cc(Br)cc(Br)c2OC(=O)c2cccc(F)c2)n[nH]1	CendR NRP1 mod 20
C[C@@H]1CN([C@@H](C)CO)S(=O)(=O)c2ccc(Br)cc2O[C@H]1CN(C)Cc1ccccn1	none
C/C(=C\c1ccc2c(c1)OCO2)C1Nc2cccc3cccc(c23)N1	CendR NRP1 mod 17
COc1ccc(N(C(=O)c2cccnc2)S(=O)(=O)c2ccccc2)cc1	CendR NRP1 mod 24
CC1=NNC(=O)/C1=C\c1cn(-c2ccccc2)nc1-c1ccc(F)cc1	Granule exo inh 66 (no result: ARFGAP1 inh, ASAP1 GAP inh)
CC(=O)Nc1ccc(S(=O)(=O)NCC(=O)NCCCc2ccccc2)cc1	none
COCCCn1c(SCC(=O)NC2CCS(=O)(=O)C2)nnc1-c1ccc(Cl)cc1 (configuration not stated)	CendR NRP1 mod 23
Cc1c(C)c(C)c(CO/N=C/c2cccs2)c(C)c1C	Granule exo inh 88
CC1CCC(NC(=O)CN2C(=O)NC3(CCCCC3C)C2=O)CC1 (configuration not stated)	none
COc1ccc(O)c(CN2CCC(n3nccc3NC(=O)CCOc3ccccc3)CC2)c1	none
Cc1cccc(C2=NNC(=O)C(c3ccc(Cl)cc3)C2)c1 (configuration not stated)	CendR NRP1 mod 25
CCOc1ccc(N2C(=O)CC(Sc3nc4ccc(OCC)cc4s3)C2=O)cc1 (configuration not stated)	none
Cc1nc(N)nc(Nc2ccc(C#N)cc2)c1Br	CendR NRP1 mod 17
O=C1S/C(=C/c2ccc(N3CCOCC3)o2)C(=O)N1Cc1c(F)cccc1Cl	Granule exo inh 106
O=C(NCC(=O)N1CCN(c2ccccc2)CC1)c1ccco1	CendR NRP1 mod 27
CCOC(=O)CN1C(=O)[C@]2(OCCC=C[C@H]2C)c2c(Br)cccc21	none (no result: V-ATPase pHluor, Granule exo inh, CendR NRP1 mod)
Cn1c(N)c(C(=O)COC(=O)/C=C/c2ccc(Cl)c(Cl)c2)c(=O)n(C)c1=O	CendR NRP1 mod 25
O=C(C[C@H]1C/C=C\CC[C@@H](Cc2ccc(F)cc2)C(=O)OC[C@H]2CCCN2C1=O)N[C@@H](CO)Cc1ccccc1	none
CCCCCCCN1C(Nc2ccccc2)=NC[C@@H]1Cc1ccccc1	CendR NRP1 mod 26
CCOc1ccc(NC(=O)CSc2nc3ccsc3c(=O)n2CCCCCC(=O)O)cc1	none (no result: V-ATPase pHluor)
COc1cccc(C(=O)N2N=C(c3ccccc3)CC2(O)C(F)(F)F)c1 (configuration not stated)	CendR NRP1 mod 27
c1ccc2c(c1)OCC(c1nnc3n1-c1ccccc1SC3)O2 (configuration not stated)	CendR NRP1 mod 45
COc1ccc(CNC(=O)COC(=O)CCOc2ccccc2)cc1	none
COc1ccc(C(C)C)cc1-c1cc(C(=O)NCc2cccc(C(F)(F)F)c2)[nH]n1	CendR NRP1 mod 21 (no result: V-ATPase pHluor)
CC(/C=C/c1ccccc1)=N/NC(=O)CNC(=O)c1ccccc1F	none
Cc1ccc2[nH]c(C(=O)NCCN3CCCC3)cc2c1	none
COC(=O)[C@]12C[C@H](CC(=O)N3CCN(C(=O)C4CC4)CC3)C(=O)N(Cc3ccccc3)C1=C[C@H](C(C)(C)C)O[C@@H]2C	none (no result: V-ATPase pHluor, Granule exo inh, CendR NRP1 mod)
CCOC(=O)C1=C(O)c2ccccc2C(=O)/C1=C\c1ccc(C)cc1	Granule exo inh 97 (no result: ARFGAP1 inh, ASAP1 GAP inh)
CCC1(c2ccccc2)NC(=O)N(CC(=O)Nc2ccccc2C(=O)N2CCCCC2)C1=O (configuration not stated)	CendR NRP1 mod 21.0
O=C(CSc1cccc[n+]1[O-])Nc1cc(S(=O)(=O)N2CCOCC2)ccc1N1CCOCC1	CendR NRP1 mod 28.3
CCCCCCCCN1C(=O)[C@@H](CC(=O)NCc2cccs2)C[C@@]2(C(=O)OC)C1=C[C@H](C1CCCC1)O[C@@H]2C	none (no result: V-ATPase pHluor, Granule exo inh, CendR NRP1 mod)
CCCc1c(-c2ccc(F)cc2)ncn1Cc1ccccc1OC	CendR NRP1 mod 22 (no result: V-ATPase pHluor)
Cc1ccc(S(=O)(=O)N(C)c2ccc(OCC(=O)Nc3nc4ccccc4s3)cc2)cc1	CendR NRP1 mod 25
COC(=O)c1c(NC(=O)C2CC=CCC2C(=O)O)sc(C)c1C (configuration not stated)	none
